Test results: ChEMBL document CHEMBL4431374, “Synthesis and Antitubercular Activity of New Benzo[b]thiophenes” (ACS Med Chem Lett, 2016)
Values after ≈ are worked out from the molar mass of the structure shown.

How the values were obtained:
[1] = system: PANC-1; assay: (§1) Cytotoxicity against human PANC1 cells assessed as growth inhibition after 90 hrs by MTT assay; type: cell-based; settings: panc-1, 90 h
[2] = as §1; type: cell-based, PANC-1; settings: PANC-1 cells
[3] = system: Mycobacterium tuberculosis; assay: Antitubercular activity against dormant Mycobacterium tuberculosis H37Ra ATCC 25177 after 12 days by XTT reduction menadione assay; type: functional; settings: H37Ra ATCC 25177, 288 h
In short: (§2)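 H37Ra was tested by microdilution in 96-well plates, at 30–0.001 μg/mL in one-third dilutions. Each plate carried a rifampicin and isoniazid dilution series as positive controls. Growth was scored by XTT reduction menadione assay (XRMA) and cross-checked by a final absorbance reading at 600 nm.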

[4] = system: THP-1; assay: (§3) Cytotoxicity against human THP1 cells assessed as growth inhibition after 72 hrs by MTT assay; type: cell-based; settings: thp-1, 72 h
[5] = as §3; type: cell-based, THP-1; settings: THP-1 cells
[6] = system: Mycobacterium tuberculosis; assay: Antitubercular activity against active Mycobacterium tuberculosis H37Ra ATCC 25177 infected in human THP1 cells after 8 days by nitrate reductase assay; type: functional; settings: H37Ra ATCC 25177, 192 h
[7] = system: Mycobacterium tuberculosis; assay: Antitubercular activity against active Mycobacterium tuberculosis H37Ra ATCC 25177 after 8 days by XTT reduction menadione assay; type: functional; settings: H37Ra ATCC 25177, 192 h; in short: as §2
[8] = system: Mycobacterium tuberculosis; assay: Antitubercular activity against dormant Mycobacterium tuberculosis H37Ra ATCC 25177 at 3 to 30 ug/ml after 12 days by XTT reduction menadione assay; type: functional; parameters: scale not given: the % may be the effect or the level left
[9] = system: Mycobacterium tuberculosis; assay: Antitubercular activity against dormant Mycobacterium tuberculosis H37Ra ATCC 25177 infected in human THP1 cells after 12 days by nitrate reductase assay; type: functional; settings: H37Ra ATCC 25177, 288 h
[10] = system: HeLa; assay: (§4) Cytotoxicity against human HeLa cells assessed as growth inhibition after 72 hrs by MTT assay; type: cell-based; settings: hela, 72 h
[11] = as §4; type: cell-based; settings: HeLa cells
[12] = Selectivity index, ratio of GI50 for human PANC1 cells to MIC90 for active Mycobacterium bovis BCG ATCC 35734; type: toxicity; settings: PANC-1 cells, read-out: Selectivity Index
[13] = Selectivity index, ratio of GI50 for human PANC1 cells to MIC90 for dormant Mycobacterium bovis BCG ATCC 35734; type: toxicity; settings: PANC-1 cells, read-out: Selectivity Index
[14] = Selectivity index, ratio of GI50 for human HeLa cells to MIC90 for active Mycobacterium bovis BCG ATCC 35734; type: toxicity; settings: read-out: Selectivity Index
[15] = Selectivity index, ratio of GI50 for human THP1 cells to MIC90 for active Mycobacterium bovis BCG ATCC 35734; type: toxicity; settings: THP-1 cells, read-out: Selectivity Index
[16] = Selectivity index, ratio of GI50 for human HeLa cells to MIC90 for dormant Mycobacterium bovis BCG ATCC 35734; type: toxicity; settings: read-out: Selectivity Index
[17] = Selectivity index, ratio of GI50 for human THP1 cells to MIC90 for dormant Mycobacterium bovis BCG ATCC 35734; type: toxicity; settings: THP-1 cells, read-out: Selectivity Index
[18] = Selectivity index, ratio of GI50 for human THP1 cells to MIC90 for dormant Mycobacterium tuberculosis H37Ra ATCC 25177; type: toxicity; settings: THP-1 cells, read-out: Selectivity Index
[19] = Selectivity index, ratio of GI50 for human THP1 cells to MIC90 for active Mycobacterium tuberculosis H37Ra ATCC 25177; type: toxicity; settings: THP-1 cells, read-out: Selectivity Index
[20] = Antioxidant activity assessed as DPPH radical scavenging activity after 30 mins by spectrophotometric method; type: functional

Compound	GI90 [1] [µg/mL]	GI50 at 90 h [2] [µg/mL]	MIC90 [3] [µg/mL]	GI90 [4] [µg/mL]	GI50 at 72 h [5] [µg/mL]	MIC90 [6] [µg/mL]	MIC90 [7] [µg/mL]	Activity [8] [%]	MIC90 [9] [µg/mL]	GI90 [10] [µg/mL]	GI50 at 72 h [11] [µg/mL]	selectivity ratio [12]	selectivity ratio [13]	selectivity ratio [14]	selectivity ratio [15]	selectivity ratio [16]	selectivity ratio [17]	selectivity ratio [18]	selectivity ratio [19]	EC50 [20] [µg/mL]
O=C(CC(=O)c1cc(Cl)ccc1O)c1cc2ccccc2s1	26.03 (≈ 78.7 µM)	8.44 (≈ 25.5 µM)	2.79 (≈ 8.43 µM)	> 30	7.48 (≈ 22.6 µM)	2.83 (≈ 8.56 µM)	3.29 (≈ 9.95 µM)	>92	0.91 (≈ 2.75 µM)	8.24 (≈ 24.9 µM)	4.42 (≈ 13.4 µM)	–	–	–	–	–	–	–	–	–
Cc1ccc2oc(-c3cc4ccccc4s3)cc(=O)c2c1	29.75 (≈ 102 µM)	12.9 (≈ 44 µM)	30 (≈ 103 µM)	> 100	> 100	8.39 (≈ 28.7 µM)	28.9 (≈ 98.7 µM)	–	2.76 (≈ 9.44 µM)	27.8 (≈ 95.1 µM)	15.6 (≈ 53.2 µM)	> 20	> 20	> 20	> 22	> 20	> 22	–	–	–
O=C(CC(=O)c1cc(Br)ccc1O)c1cc2ccccc2s1	> 30	18.3 (≈ 48.8 µM)	2.63 (≈ 7.01 µM)	> 100	> 100	4.94 (≈ 13.2 µM)	2.87 (≈ 7.65 µM)	>92	3.91 (≈ 10.4 µM)	20.28 (≈ 54 µM)	6.75 (≈ 18 µM)	> 10	> 10	–	–	–	–	–	–	–
Cc1ccc(O)c(C(=O)CC(=O)c2cc3ccccc3s2)c1	> 30	15.8 (≈ 51 µM)	–	> 100	> 100	–	–	–	–	> 30	7.12 (≈ 22.9 µM)	–	> 10	–	–	–	–	–	–	–
Cc1cc(O)c(C(=O)CC(=O)c2cc3ccccc3s2)cc1Cl	> 30	20.4 (≈ 59 µM)	–	> 100	> 100	–	–	–	–	> 100	> 100	–	–	–	> 22	–	> 22	–	–	–
Cc1cc2oc(-c3cc4ccccc4s3)cc(=O)c2cc1Cl	> 100	> 100	24.3 (≈ 74.5 µM)	> 100	> 100	7.67 (≈ 23.5 µM)	25.4 (≈ 77.6 µM)	–	2.18 (≈ 6.67 µM)	> 30	21.2 (≈ 64.9 µM)	–	–	> 35	> 30	> 35	> 30	> 30	> 30	–
O=C(CC(=O)c1cc(Cl)cc(Cl)c1O)c1cc2ccccc2s1	> 30	26.2 (≈ 71.8 µM)	–	> 100	> 100	–	–	–	–	> 100	> 100	–	> 10	–	–	–	–	–	–	–
O=C(CC(=O)c1ccccc1O)c1cc2ccccc2s1	> 30	7.77 (≈ 26.2 µM)	2.05 (≈ 6.92 µM)	> 100	> 100	2.96 (≈ 9.99 µM)	25.2 (≈ 84.9 µM)	>92	1.82 (≈ 6.14 µM)	> 30	7.86 (≈ 26.5 µM)	–	–	–	–	–	–	–	–	–
Cc1ccc(C(=O)CC(=O)c2cc3ccccc3s2)c(O)c1	> 30	9.24 (≈ 29.8 µM)	4.41 (≈ 14.2 µM)	> 100	> 100	25.8 (≈ 83.3 µM)	5.45 (≈ 17.6 µM)	>92	2.61 (≈ 8.41 µM)	> 30	23.1 (≈ 74.5 µM)	–	–	> 13	–	> 13	–	–	–	20 (≈ 64.4 µM)
NNC(=O)c1ccncc1 [ISONIAZID]	–	–	0.075 (≈ 0.547 µM)	–	–	0.05 (≈ 0.365 µM)	0.074 (≈ 0.54 µM)	–	0.075 (≈ 0.547 µM)	–	–	–	–	–	–	–	–	–	–	–
CC(=O)O[C@H]1C(=O)[C@@]2(C)[C@H]([C@H](OC(=O)c3ccccc3)[C@]3(O)C[C@H](OC(=O)[C@H](O)[C@@H](NC(=O)c4ccccc4)c4ccccc4)C(C)=C1C3(C)C)[C@]1(OC(C)=O)CO[C@@H]1C[C@@H]2O [PACLITAXEL]	5.715 (≈ 6.69 µM)	0.127 (≈ 0.149 µM)	–	5.81 (≈ 6.8 µM)	0.133 (≈ 0.156 µM)	–	–	–	–	0.075 (≈ 0.0878 µM)	0.004 (≈ 0.00468 µM)	–	–	–	–	–	–	–	–	–
CO[C@H]1/C=C/O[C@@]2(C)Oc3c(C)c(O)c4c(O)c(c(/C=N/N5CCN(C)CC5)c(O)c4c3C2=O)NC(=O)/C(C)=C\C=C\[C@H](C)[C@H](O)[C@@H](C)[C@@H](O)[C@@H](C)[C@H](OC(C)=O)[C@@H]1C [RIFAMPIN]	–	–	0.043 (≈ 0.0523 µM)	–	–	0.5 (≈ 0.608 µM)	0.048 (≈ 0.0583 µM)	–	0.8 (≈ 0.972 µM)	–	–	–	–	–	–	–	–	–	–	–
